pIC50: −log10 of the molar value.
Experiments:
Assay type in all cases: functional, cell-based
SW480 = experiment: Cytotoxicity against human SW480 cells after 48 hrs by MTT assay; settings: SW480, 48 h
Method in brief: (§1)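 Cells grown in RPMI-1640 or DMEM with 10% FBS, 5% CO2, 37 °C, at 1 × 10^5 cells/mL. Adherent lines (A-549, MCF-7, SMMC-7721, SW480) were left to attach 12 h before dosing; suspension HL-60 was seeded just before dosing. Exposed 48 h to 0.064, 0.32, 1.6, 8 and 40 μM in triplicate, with cisplatin as positive control. MTT viability read-out; IC50 by Reed and Muench method.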

HL-60 = experiment: Cytotoxicity against human HL60 cells after 48 hrs by MTT assay; settings: HL-60, 48 h; method in brief: as §1
A549 = experiment: Cytotoxicity against human A549 cells after 48 hrs by MTT assay; settings: A549, 48 h; method in brief: as §1
MCF7 = experiment: Cytotoxicity against human MCF7 cells after 48 hrs by MTT assay; settings: MCF7, 48 h; method in brief: as §1
SMMC-7721 = experiment: Cytotoxicity against human SMMC7721 cells after 48 hrs by MTT assay; settings: SMMC-7721, 48 h; method in brief: as §1

| SMILES | pIC50 (SW480) | pIC50 (HL-60) | pIC50 (A549) | pIC50 (MCF7) | pIC50 (SMMC-7721) |
| --- | --- | --- | --- | --- | --- |
| CC[C@]12C=CCN3CC[C@]4(C(=C(C(=O)OC)C1)Nc1cc(OC)ccc14)[C@@H]32 | 5.62 | 6.30 | 6.00 | 6.70 | 5.96 |
| CC[C@]12C=CCN3CC[C@]4(C(=C(C(=O)OC)C1)Nc1cc(O)ccc14)[C@@H]32 | < 4.40 | 5.22 | 4.75 | < 4.40 | 4.81 |
| COC(=O)C1=C2Nc3ccccc3[C@@]23CCN2CC=C[C@@]([C@@H](C)OC(C)=O)(C1)[C@H]23 | 4.82 | 5.24 | 4.81 | 4.85 | 5.22 |
| COC(=O)C1=C2Nc3cc(OC)ccc3[C@@]23CCN2CC=C[C@@]([C@@H](C)O)(C1)[C@H]23 | 4.88 | 5.20 | 4.71 | 4.67 | 4.80 |
| CC[C@]12C=C[C@@H](CC(C)=O)N3CC[C@]4(C(=C(C(=O)OC)C1)Nc1ccccc14)[C@@H]32 | 6.30 | 6.70 | 6.22 | 6.40 | 6.52 |
| CC[C@@]12CC(C(=O)OC)=C3Nc4ccccc4[C@@]34CCN(C[C@@H]3O[C@@H]31)[C@@H]24 [LOCHNERICINE] | < 4.40 | 4.81 | < 4.40 | < 4.40 | 4.61 |
| CC[C@]12C=CCN3CC[C@]4(C(=C(C(=O)OC)C1)Nc1cc(O)c(C)cc14)[C@@H]32 [MELODININE N] | 4.82 | 5.46 | 4.73 | 4.82 | 4.81 |
| CC[C@]12C=CCN3CC[C@]4(C(=C(C(=O)OC)C1)Nc1cc(O)c(COC)cc14)[C@@H]32 [MELODININE O] | 4.83 | 5.00 | 4.74 | 4.80 | 4.82 |
| CC[C@]12C=CCN3CC[C@]4(C(=C(C(=O)OC)C1)Nc1ccc(O)cc14)[C@@H]32 [MELODININE P] | < 4.40 | 4.55 | < 4.40 | < 4.40 | < 4.40 |
| COC(=O)C1=C2Nc3ccccc3[C@@]23CCN2[C@H](CC(C)=O)C=C[C@@]([C@@H](C)O)(C1)[C@H]23 [MELODININE R] | 5.80 | 6.15 | 5.41 | 5.74 | 5.48 |
| CC[C@@]12CC(C(=O)OC)=C3Nc4ccccc4[C@@]34CCN([C@H](CC(C)=O)[C@@H]3O[C@@H]31)[C@@H]24 [MELODININE S] | 4.87 | 5.32 | 4.82 | 5.15 | 4.95 |
| CC[C@]12C=CCN3CC[C@]4(C(=C(C(=O)OC)C1)Nc1ccccc14)[C@@H]32 [TABERSONINE] | 4.92 | 5.35 | 4.83 | 5.00 | 5.25 |
